# Assay results from different studies.
# Compare with care: the assays were run in different laboratories.
# Target: Mitogen-activated protein kinase kinase kinase 15 (MAP3K15, Homo sapiens, UniProt Q6ZN16)
# Sequence (Q6ZN16 1-1313, as in one of the studies): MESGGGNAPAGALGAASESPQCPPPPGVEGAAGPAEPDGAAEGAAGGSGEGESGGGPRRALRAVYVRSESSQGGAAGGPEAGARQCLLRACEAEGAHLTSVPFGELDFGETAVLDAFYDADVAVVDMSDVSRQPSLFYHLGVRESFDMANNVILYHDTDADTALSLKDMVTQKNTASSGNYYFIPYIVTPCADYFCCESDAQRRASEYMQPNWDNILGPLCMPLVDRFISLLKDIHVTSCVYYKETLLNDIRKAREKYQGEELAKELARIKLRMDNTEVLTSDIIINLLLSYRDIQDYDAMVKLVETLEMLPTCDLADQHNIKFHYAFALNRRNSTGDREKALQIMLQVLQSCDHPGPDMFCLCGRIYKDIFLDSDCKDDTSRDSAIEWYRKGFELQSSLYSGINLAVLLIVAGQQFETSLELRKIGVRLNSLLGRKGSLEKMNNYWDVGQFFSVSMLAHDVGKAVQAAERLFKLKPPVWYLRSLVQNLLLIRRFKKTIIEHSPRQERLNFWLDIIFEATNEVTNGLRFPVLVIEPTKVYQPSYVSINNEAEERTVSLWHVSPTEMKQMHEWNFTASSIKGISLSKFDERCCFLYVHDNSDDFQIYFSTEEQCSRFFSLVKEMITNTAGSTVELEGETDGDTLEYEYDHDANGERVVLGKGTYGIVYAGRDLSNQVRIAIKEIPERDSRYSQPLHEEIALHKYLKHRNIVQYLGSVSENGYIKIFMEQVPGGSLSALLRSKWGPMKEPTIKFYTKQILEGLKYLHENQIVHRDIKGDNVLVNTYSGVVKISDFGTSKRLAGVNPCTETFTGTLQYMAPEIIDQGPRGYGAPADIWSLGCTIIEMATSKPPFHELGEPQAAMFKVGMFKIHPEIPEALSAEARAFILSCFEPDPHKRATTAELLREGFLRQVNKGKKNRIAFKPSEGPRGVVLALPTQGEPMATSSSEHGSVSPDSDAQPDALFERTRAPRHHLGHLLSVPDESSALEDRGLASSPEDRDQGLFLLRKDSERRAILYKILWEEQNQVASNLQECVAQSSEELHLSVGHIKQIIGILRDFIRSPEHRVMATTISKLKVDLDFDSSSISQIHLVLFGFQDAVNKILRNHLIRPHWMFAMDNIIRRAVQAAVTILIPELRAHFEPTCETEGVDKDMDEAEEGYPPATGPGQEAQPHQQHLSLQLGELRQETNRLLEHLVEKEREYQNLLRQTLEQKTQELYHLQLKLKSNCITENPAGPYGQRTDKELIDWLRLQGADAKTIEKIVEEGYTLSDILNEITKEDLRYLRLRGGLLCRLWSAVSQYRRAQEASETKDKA
Compound,test,setting,remaining binding [%]
O=c1nc(-c2ccccn2)sc2ccccc12,"binding, competition with immobilised ligand",1 µM,100
COc1ccnn2ncc(-c3ccnc(N(C)C)n3)c12,binding,1 µM,100
CCN1CCN(Cc2ccc(C(=O)Nc3ccc(C)c(Oc4ccc5c(c4)CC(=O)N5)c3)cc2C(F)(F)F)CC1,"binding, competition with immobilised ligand",1 µM,100
Cn1cc(Cl)c2c(Oc3c(F)cc(Nc4cc(Cl)nc(N)n4)cc3F)ccnc21,"cell-free assay, competition with immobilised ligand",0.1 µM,84
C[C@@H]1CCN(c2nccc(-c3cnn4ncccc34)n2)C1,binding,1 µM,100
O=C(Nc1c[nH]nc1C(=O)NC1CCNCC1)c1cc(F)cc(F)c1,"binding, competition with immobilised ligand",1 µM,100
O=C(c1ccc(Nc2ncc(Cl)c(-c3ccc(Cl)s3)n2)cc1)N1CCC(N2CCCC2)CC1,"binding, competition with immobilised ligand",1 µM,52
N[C@@H]1CCN(c2nccc(-c3cnn4ncccc34)n2)C1,binding,1 µM,92
COc1cnc(Nc2cccc(S(N)(=O)=O)c2)nc1N1CCN(c2ccccc2)CC1,"binding, competition with immobilised ligand",1 µM,78
O=C(c1ccc(Nc2nccc(-c3cc4ccccc4s3)n2)cc1)N1CCC(N2CCCC2)CC1,"binding, competition with immobilised ligand",1 µM,96
Nc1ncc2c(n1)-c1c([nH]c3ccc(C#CC4CC4)cc13)CCCC2,"binding, competition with immobilised ligand",1 µM,73
COc1ccc2c(c1)O[C@@H](c1ccc(OC)c(OC)c1)C[C@H]2NC(=O)C1(c2ccc3c(c2)OC(F)(F)O3)CC1,"cell-free assay, competition with immobilised ligand",1 µM,88
CC1CCCN1c1nccc(-c2cnn3ncccc23)n1 (centres unmarked),binding,1 µM,100
CC1=C(C#N)C(c2ccc3c(c2)c(NC(=O)c2ccccc2C)nn3C)C(C#N)=C(C)N1,"cell-free assay, competition with immobilised ligand",1 µM,96
CN(CCCC(F)(F)F)c1nccc(-c2cnn3ncccc23)n1,binding,1 µM,100
C[C@@H](c1ccc(-n2cnc3c(N)ncnc32)cc1)N1CCc2nn(C)c(Cc3ccccc3)c2C1=O,"binding, competition with immobilised ligand",0.1 µM,60
Cn1nc(C(F)(F)F)cc1-c1cnc(N2CCc3cc(S(=O)(=O)Nc4c(F)cc(Cl)cc4F)cc(N4CCCC4=O)c32)nc1,"cell-free assay, competition with immobilised ligand",1 µM,81
c1cnn2ncc(-c3ccnc(N4CCC45COC5)n3)c2c1,binding,1 µM,68
Cc1cnc(Nc2ccc(C(=O)N3CCC(N4CCCC4)CC3)cc2)nc1-c1cc2ccccc2s1,"binding, competition with immobilised ligand",1 µM,38
Cc1nccc(COC(=O)N2C[C@@H]3[C@@H](CNC(=O)c4ccc5[nH]nnc5c4)[C@@H]3C2)n1,"cell-free assay, competition with immobilised ligand",1 µM,95
